# Screening data from PubChem BioAssay.
# Most compounds without a hit are left out; they make up all but 2.6% or so of the library.
# rCAG binder – molecules binding r(CAG) RNA repeats; r(CAG) RNA repeat, TO-PRO-1 dye displacement fluorescence; inhibition, % at 3 µM; 370,000 compounds, 1.3% hits;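 active = inhibition above the plate cutoff, the mean of all test compounds on that plate plus 3 SD, cut at about 35% in these data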;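 also: 0% = DMSO alone and 100% = 100 µM mitoxantrone as full dye displacement; higher means more dye released from RNA so lower well fluorescence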
# LMPTP block – blocks human LMPTP phosphatase | P24666 | 360,000 compounds, 0.22% hits | recombinant LMPTP-A, OMFP fluorogenic substrate, fluorescence intensity | inhibition, % at 20 µM;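 active = compounds that cut the enzyme signal by at least half of the control window in the single-dose screen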;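 also: plate controls were DMSO wells with enzyme plus substrate for no effect and substrate without enzyme for full effect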
# Target sequence (P24666 whole entry, looked up): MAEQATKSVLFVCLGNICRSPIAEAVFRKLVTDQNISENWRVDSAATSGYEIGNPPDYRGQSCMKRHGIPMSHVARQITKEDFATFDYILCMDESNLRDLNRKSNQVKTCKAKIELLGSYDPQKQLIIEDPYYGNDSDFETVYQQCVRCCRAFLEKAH
#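 material = LMPTP-A | quantity = 0.625 nM enzyme | reagent = OMFP substrate, 400 µM final | buffer or medium = Bis-Tris pH 6.0, DTT, detergent | detection = endpoint fluorescence intensity from OMFP dephosphorylation | dosing = single 20 µM dose | read-out basis = % inhibition relative to no-enzyme and uninhibited control wells | control set = no-enzyme and uninhibited controls | timing = 50 min at room temperature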
# NadD block – inhibitors of Staphylococcus aureus NadD. purified NadD enzyme, colorimetric absorbance read-out. inhibition, % at 20 µM. 360,000 compounds, 0.78% hits; in the data active = inhibition above about 26%
# STEP block – blocks human striatal-enriched tyrosine phosphatase; P54829; recombinant STEP, OMFP fluorogenic substrate, fluorescence; inhibition, % at 20 µM; 360,000 compounds, 0.25% hits; AID 588621;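 active = inhibition at 20 µM, scaled per plate between control wells, above about 37%, limit read from the data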;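 also: 0% = DMSO with enzyme and substrate and 100% = substrate only without enzyme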
#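 Also added – OMFP at 25 µM · Test system – STEP tyrosine phosphatase · Technique – FITC-channel fluorescence of OMFP product · Schedule – 20 min at room temperature, dark · Evaluation – control-normalized % inhibition with plate pattern correction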
# Scp-1 inhibitor – inhibitors of human Scp-1 phosphatase; Recombinant Scp1, phosphopeptide, malachite green phosphate absorbance; inhibition, % at 20 µM; 340,000 compounds, 0.88% hits; Q9GZU7;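 active = inhibition above about 50% at 20 µM, limit read from the data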;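 also: plate controls were DMSO wells with enzyme for no effect and wells lacking enzyme for full effect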
# Target sequence (Q9GZU7 76-261 limits assumed): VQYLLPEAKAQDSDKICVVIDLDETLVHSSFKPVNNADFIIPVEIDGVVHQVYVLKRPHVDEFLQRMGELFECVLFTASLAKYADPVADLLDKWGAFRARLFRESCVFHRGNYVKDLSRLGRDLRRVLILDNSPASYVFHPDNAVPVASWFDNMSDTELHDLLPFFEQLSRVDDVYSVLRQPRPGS
#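 assay system = SCP-1 phosphatase catalytic domain, residues 76-261 | buffer or medium = 50 mM Tris acetate pH 5.5, 0.005% Tween-20, 10 mM MgCl2 | incubation = enzyme reaction 45 min at room temperature, colour 5 min, stabilisation 30 min | signal = Phosphate-binding colour reagent, absorbance read at 630 nm | measure = % inhibition at 20 µM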
# * marks the source's active call; other numbers are inactive results; . = no result given.
SMILES,rCAG binder,LMPTP block,NadD block,STEP block,Scp-1 inhibitor
c1coc(-c2nnc(-c3ccco3)nn2)c1,31,21,9,91*,71*
COc1ccc2cc1Oc1ccc(cc1)CC1c3c(cc(OC)c4c3Oc3cc5c(cc3O4)CCNC5C2)CCN1C (stereo not drawn),.,77*,16,1,-1
CCOc1ccc(-c2cccc(NS(=O)(=O)c3cc([N+](=O)[O-])ccc3Cl)c2)nn1,40*,3,3,-2,5
C[N+]1=C(N)N[C@@]2(C=C3CCCCC3n3c(=O)n(-c4ccccc4)c(=O)n32)C1 (stereo partly drawn),2,.,.,.,.
O=C(CSc1nnc(COc2ccccc2)n1-c1ccccc1)Nc1ccc2c(c1)OCCO2,4,.,.,.,.
O=C(O)c1cc(S(=O)(=O)Nc2ccc3oc(=O)sc3c2)ccc1O,60*,.,.,.,-1
Cn1nnnc1SCC1=C(C(=O)O)N2C(=O)[C@@H](NC(=O)[C@H](O)c3ccccc3)[C@H]2SC1,.,1,11,28,90*
COc1ccc(/C(O)=C/C(=O)C(=O)NNC(=O)C(O)(c2ccccc2)c2ccccc2)cc1,44*,1,11,3,-19
Oc1cc(Nc2ccncc2)cc2cccnc12,15,56*,-2,3,-14
Nc1nc(N)c(Cc2ccc(Cl)cc2Cl)c(N)n1,-1,64*,-2,2,-7
COc1ccccc1N(Cc1ccccc1)S(=O)(=O)c1cccc(C(=O)O)c1,29,-2,-3,3,-5
C#CCN1C(=O)[C@]2(NCCc3c2[nH]c2ccc(OC)cc32)c2cc(F)ccc21,2,.,.,.,.
N#CC1=C2SCN(c3ccccc3)CN2C(=O)CC1c1c(Cl)cccc1Cl (stereo not drawn),12,-1,17,1,6
O=C(O)c1cccc2cccc(-c3c4ccc(=O)c(O)c-4oc4c(O)c(O)ccc34)c12,92*,95*,83*,99*,104*
CCN1/C(=C/c2ccc3cc(C)ccc3[n+]2C)Sc2ccc3sccc3c21,11,77*,64*,17,45
NC1=C(Br)C(=O)c2ncccc2C1=O,2,4,3,5,2
COc1cc2c(ccc3cc(OC)c(OC)c(O)c32)cc1O,28,62*,22,53*,69*
Cc1cccc(C2C3=C(Nc4[nH]n(-c5ccccc5)c(=O)c42)c2ccccc2C3=O)c1 (stereo not drawn),68*,5,8,5,-2
CCOc1cc(/C=C2\C(=O)N(c3nc(-c4ccc(Br)cc4)cs3)N=C2c2ccccc2)ccc1O,.,10,77*,4,-16
c1ccc(-c2c[nH]c3cccc(C4CCCCC4)c23)cc1,4,.,.,.,.
Cc1cc(C)cc(C(=O)OCCCN(C)C2CN(Cc3cn(Cc4ccccc4F)nn3)S(=O)(=O)C2)c1 (stereo not drawn),5,.,.,.,.
Cc1ccc(NC(=S)NC(=O)c2ccc(F)cc2)cc1S(=O)(=O)Nc1cccc(Cl)c1,20,3,3,-2,-8
CCOC(=O)c1[nH]c2c(c1C)C(=O)CC(c1ccco1)C2 (stereo not drawn),31,37,1,0,64*
C[C@H]1C(c2ccccc2F)O[C@]2(C[C@H](O)c3c(ccc4ccccc34)O2)C[C@@H]1O (stereo partly drawn),4,.,.,.,.
COc1ccc(OC)c(S(=O)(=O)N(CC(=O)NC2CCC(C)CC2)c2cc(C)cc(C)c2)c1 (stereo not drawn),3,.,.,.,.
SMILES,rCAG binder,LMPTP block,NadD block,STEP block,Scp-1 inhibitor
CCOC(=O)[C@]12CCCC3=C1N(CCC3)C(=O)[C@@H](CC(=O)NCCCN1CCCC1=O)C2,-1,.,.,.,.
CC(=O)Oc1ccc(/C=C2/SC(=S)N(Cc3ccccc3)C2=O)cc1,4,-1,-5,-2,-15
CCOC1=C2[C@H](c3ccccc3)N(S(=O)(=O)c3ccc(C)cc3)C(C(C)(C)C)[C@H]2C(C#N)(C#N)C(C#N)(C#N)C1 (stereo partly drawn),24,1,34*,1,.
CCOC(=O)[C@]12CCCC=C1N(CCCOC)C(=O)[C@@H]2CC(=O)NCCCN1CCCC1=O,-1,.,.,.,.
O/N=C1/CCc2cccc3cccc1c23,-2,-1,-8,3,0
CC(C)c1ccc2[nH]c(O)c(N=NC(=O)c3cccc(S(=O)(=O)Nc4cccc(Cl)c4)c3)c2c1,1,-2,35*,0,6
O=C1c2ccccc2C(=O)N1/N=C/c1ccc(O)c(O)c1O,.,68*,7,22,8
